Experiments:
[1] = tested on: Mus musculus; assay: Antifibrotic activity in C57BL/6 mouse assessed as reduction of lung fibrosis administered as po qd for 15 days starting 1 day prior to bleomycin instillation measured on day 14 post bleomycin instillation by Masson's trichrome staining-based assay; assay type: functional
Summary of the method: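 Lung fibrosis induced in male C57BL/6 mice aged 6 to 7 weeks by a single oropharyngeal dose of bleomycin (1.5 U/kg). Compound given orally once daily at 3, 10, 30 or 60 mg/kg for 15 days, starting 1 day before bleomycin. Lungs taken at day 14 post-bleomycin, stained with H&E and Masson's trichrome, and an Ashcroft score assigned.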

[2] = biological target: T1, Lysyl oxidase homolog 2 (Homo sapiens, UniProt Q9Y4K0); assay: Inhibition of human LOXL2 expressed in CHO cells assessed as reduction of H2O2 production from oxidative deamination of DAP preincubated for 2 hrs followed by substrate addition in presence of 0.1% BSA measured every 2 mins for 1 hr by amplex red reagent-based fluorescence assay; assay type: cell-based
T1 sequence (Q9Y4K0 whole entry): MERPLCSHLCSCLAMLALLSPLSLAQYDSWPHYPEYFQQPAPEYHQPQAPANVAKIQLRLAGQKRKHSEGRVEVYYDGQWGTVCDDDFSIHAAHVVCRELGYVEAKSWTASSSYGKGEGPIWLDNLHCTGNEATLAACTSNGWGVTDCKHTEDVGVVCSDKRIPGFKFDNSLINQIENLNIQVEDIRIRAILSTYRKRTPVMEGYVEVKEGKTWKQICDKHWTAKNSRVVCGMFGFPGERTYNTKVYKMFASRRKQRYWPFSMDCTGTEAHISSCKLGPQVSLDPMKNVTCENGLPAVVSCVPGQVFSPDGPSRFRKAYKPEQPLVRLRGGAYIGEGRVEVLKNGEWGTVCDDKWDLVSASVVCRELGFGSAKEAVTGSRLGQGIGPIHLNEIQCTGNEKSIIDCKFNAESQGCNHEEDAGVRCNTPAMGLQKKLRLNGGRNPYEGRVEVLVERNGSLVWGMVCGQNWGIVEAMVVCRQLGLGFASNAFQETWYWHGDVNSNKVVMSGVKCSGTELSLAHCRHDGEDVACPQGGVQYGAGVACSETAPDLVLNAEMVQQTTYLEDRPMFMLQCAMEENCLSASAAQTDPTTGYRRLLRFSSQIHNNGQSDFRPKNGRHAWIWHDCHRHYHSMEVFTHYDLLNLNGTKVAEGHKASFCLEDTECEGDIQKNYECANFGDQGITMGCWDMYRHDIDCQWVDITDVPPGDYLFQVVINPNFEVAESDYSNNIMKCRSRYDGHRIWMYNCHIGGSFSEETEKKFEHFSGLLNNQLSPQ

[3] = Cmax in C57BL/6 mouse plasma at 30 mg/kg, po by LC-MS/MS analysis; assay type: ADME, organism-based; set-up: dose 30 mg/kg, route oral
Summary of the method: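 Normal C57BL/6 mice, n = 3 per time point, received a single oral 30 mg/kg dose formulated in 0.5% methylcellulose.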

[4] = biological target: T2, MAO-A (Homo sapiens, UniProt P21397); assay: Inhibition of recombinant human MAO-A assessed as reduction of H2O2 production from oxidative deamination of tyramine at 10 uM preincubated for 2 hrs followed by substrate addition; conditions: probe tyramine
T2 sequence (P21397 whole entry): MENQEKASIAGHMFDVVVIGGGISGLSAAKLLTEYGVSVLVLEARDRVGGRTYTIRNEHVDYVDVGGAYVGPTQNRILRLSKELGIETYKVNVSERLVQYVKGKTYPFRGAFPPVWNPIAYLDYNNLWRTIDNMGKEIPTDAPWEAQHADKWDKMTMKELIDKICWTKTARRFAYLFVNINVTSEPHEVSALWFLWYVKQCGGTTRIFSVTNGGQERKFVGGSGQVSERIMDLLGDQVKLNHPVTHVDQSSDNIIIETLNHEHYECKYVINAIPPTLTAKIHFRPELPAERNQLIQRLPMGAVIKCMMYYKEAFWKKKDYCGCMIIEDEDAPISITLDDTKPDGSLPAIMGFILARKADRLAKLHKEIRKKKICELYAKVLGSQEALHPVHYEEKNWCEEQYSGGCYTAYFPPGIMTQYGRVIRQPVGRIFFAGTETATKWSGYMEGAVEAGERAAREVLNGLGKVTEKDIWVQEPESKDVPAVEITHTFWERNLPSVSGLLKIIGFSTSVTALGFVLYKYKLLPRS
Summary of the method: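 Purified recombinant human MAO-A (tyramine substrate) or MAO-B (benzylamine substrate) was preincubated with compound for 2 h. Percent inhibition was calculated against vehicle and enzyme-free controls.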

[5] = biological target: T3, Lysyl oxidase homolog 3 (Homo sapiens, UniProt P58215); assay: Inhibition of recombinant human LOXL3 assessed as reduction of H2O2 production from oxidative deamination of DAP preincubated for 2 hrs followed by substrate addition measured every 2 mins for 1 hr by amplex red reagent-based fluorescence assay
T3 sequence (P58215 whole entry): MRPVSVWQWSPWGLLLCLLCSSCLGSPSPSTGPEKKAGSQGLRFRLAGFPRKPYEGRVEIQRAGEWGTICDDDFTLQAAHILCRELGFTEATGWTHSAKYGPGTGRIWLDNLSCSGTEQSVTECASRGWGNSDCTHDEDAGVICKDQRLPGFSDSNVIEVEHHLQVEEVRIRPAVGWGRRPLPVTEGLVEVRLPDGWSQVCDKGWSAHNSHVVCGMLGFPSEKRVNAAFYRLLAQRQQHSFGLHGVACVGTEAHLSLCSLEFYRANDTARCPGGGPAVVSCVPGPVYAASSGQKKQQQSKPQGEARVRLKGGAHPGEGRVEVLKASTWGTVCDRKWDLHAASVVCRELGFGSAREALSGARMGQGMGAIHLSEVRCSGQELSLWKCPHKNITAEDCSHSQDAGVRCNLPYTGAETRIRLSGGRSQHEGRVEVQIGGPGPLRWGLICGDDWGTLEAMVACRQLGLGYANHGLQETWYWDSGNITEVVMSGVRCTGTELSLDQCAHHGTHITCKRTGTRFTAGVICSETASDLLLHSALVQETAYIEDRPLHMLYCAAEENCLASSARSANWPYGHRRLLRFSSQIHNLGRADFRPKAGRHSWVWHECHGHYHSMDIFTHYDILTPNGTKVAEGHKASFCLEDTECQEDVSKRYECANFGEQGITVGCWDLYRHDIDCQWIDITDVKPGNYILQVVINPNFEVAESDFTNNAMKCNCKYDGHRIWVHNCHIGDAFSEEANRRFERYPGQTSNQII
Summary of the method: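 Purified recombinant human LOXL3 was preincubated with compound for 2 h, then H2O2 produced from DAP deamination was measured.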

Question: For `Cl.NCc1cc(Oc2cccc(C(=O)N3C[C@@H](O)[C@H](F)C3)c2)nc(C(F)(F)F)c1` (racemic), which Activity [1] is on record?
Answer: Dose-dependent effect

Question: And the minimal effective dose ([1]; C57BL/6, po, read-out: MED)?
Answer: 30 mg/kg

Question: What about the IC50 [2] of the same compound?
Answer: 100 nM

Question: What about the Cmax [3] of the same compound?
Answer: 3.09 µM

Question: And the inhibition at 2 h, 10 µM [4]?
Answer: < 10%

Question: What about the IC50 [5] of the same compound?
Answer: 1380 nM

From ChEMBL document CHEMBL4049456, “Identification of 4-(Aminomethyl)-6-(trifluoromethyl)-2-(phenoxy)pyridine Derivatives as Potent, Selective, and Orally Efficacious Inhibitors of the Copper-Dependent Amine Oxidase, Lysyl Oxidase-Like 2 (LOXL2)” (J Med Chem, 2017)
